The values that follow come from the M2OR odorant receptor database.

The assay deals with T1, OR1A2 (Homo sapiens) (UniProt Q9Y585).
T1 sequence (whole entry): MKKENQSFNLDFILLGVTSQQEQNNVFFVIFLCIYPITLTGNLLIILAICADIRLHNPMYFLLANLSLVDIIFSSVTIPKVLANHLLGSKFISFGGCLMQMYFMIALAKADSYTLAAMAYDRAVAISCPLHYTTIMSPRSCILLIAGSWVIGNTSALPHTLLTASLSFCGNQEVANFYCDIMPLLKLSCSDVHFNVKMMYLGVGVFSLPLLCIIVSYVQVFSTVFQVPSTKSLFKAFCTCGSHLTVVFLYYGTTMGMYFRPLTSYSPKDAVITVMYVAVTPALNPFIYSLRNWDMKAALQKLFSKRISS
The conditions noted are these: stereoisomer not certain. In short, it runs like this:
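Values were gathered from published papers (main text and supplementary material), with extra details requested from the original authors when needed, and checked for typos and inconsistencies. Each receptor–molecule pair is called responsive (active) if the original authors judged the measured signal statistically different from baseline, and non-responsive (inactive) otherwise. Assay methods varied by source, often transient mammalian cell-line luciferase assays. Recorded details include cell line, G-protein, co-transfected protein and tags.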
Consider `CSCCC=O`, for which the “odorant receptor agonist call” value is “inactive”. With `COC(C=C(C)CCC=C(C)C)OC`, the “odorant receptor agonist call” value was “inactive”. Consider `C=CC(C)(O)CCC=C(C)CCC=C(C)C` (centres undefined), for which the “odorant receptor agonist call” value was “active”.

For `CC(=O)OCCC(C)C`, the “odorant receptor agonist call” value is “inactive”. Under `Cc1cnccn1` stands “inactive”; under `CCCCCC=CCCC=O`, “active”. Regarding `C1CCNC1`, the “odorant receptor agonist call” value is “inactive”. Take `CCCCCCCC=CC=CC=O`: the “odorant receptor agonist call” value was “inactive”. In the case of `CC(CC=O)CCCC(C)(C)O` (centres undefined), the “odorant receptor agonist call” value is “active”. To `CC(C)=CCCC(C)CCO` (centres undefined) belongs “active”. For the molecule `CCCCCCC(=O)[O-].[H+]`, the “odorant receptor agonist call” value was “inactive”.

As to `CCCCCCCCCO`, the “odorant receptor agonist call” value is “inactive”. Consider `C=CC(=O)CC`, for which the “odorant receptor agonist call” value is “inactive”. Consider `C=C(C)C1CC=C(C)C(OC(C)=O)C1` (centres undefined), for which the “odorant receptor agonist call” value was “inactive”.

As to `Cc1nccnc1C`, the “odorant receptor agonist call” value is “inactive”. To `CC(C)C12CCC(C)(CC1)O2` belongs “inactive”; to `CN(C)C`, “inactive”. To `C=CC(=O)CCCCC` belongs “active”. For `C=CC(O)CCCCC` (centres undefined), the “odorant receptor agonist call” value is “inactive”. As for `C=C(C)C1CC=C(C)C(O)C1` (centres undefined), the “odorant receptor agonist call” value was “active”. In the case of `CCCCCO`, the “odorant receptor agonist call” value was “inactive”. For the molecule `CCCCCCCCC(=O)O`, the “odorant receptor agonist call” value is “inactive”.

As for `CC(C)=CCCC(C)=CC#N`, the “odorant receptor agonist call” value was “inactive”. `CC(C)=CCCC(C)CC(=O)O` (centres undefined): the “odorant receptor agonist call” value was “inactive”.

For the molecule `CC1(C)C2CC=C(C=O)C1C2` (centres undefined), the “odorant receptor agonist call” value is “inactive”. With `CCCC(C)C=O` (centres undefined), the “odorant receptor agonist call” value was “inactive”. `CC(=O)CCc1ccc(O)cc1`: the “odorant receptor agonist call” value was “inactive”.

Turning to `C=C(C)C1CC=C(C)CC1` (centres undefined), the “odorant receptor agonist call” value was “active”. As for `CC(=O)C=CC1=C(C)CCCC1(C)C`, the “odorant receptor agonist call” value is “active”.
